Measured values as given in article PMC9670593 (Journal of Molecular Liquids, 2022).
Converted amounts (≈) assume the structure as drawn. “And” between values parts separate entries of the source, which are not always exact repeats. Equal entries are not always repeated. Where two headings read alike, the source gives them in different places.

How the values were obtained:
[1] = test system: Escherichia coli (ATCC: 25922); experiment: Antibacterial agar disc diffusion; type: cell-based; details: for Inhibition zones (mm): 5-mm discs, 100 μg/mL; for Activity index (%): relative to ampicillin; for zone of inhibition at 100 µg/mL: Escherichia coli, read-out: Inhibition zones (mm)
How it was run: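 E. coli ATCC 25922 grown on Mueller–Hinton agar, 18–24 h at 35 °C. Inoculum adjusted to McFarland 0.5 (1.5x 10^8 CFU/mL) and swabbed as a lawn on Mueller–Hinton plates. Test compounds were stocked at 20 mg in 1 mL DMSO, and 5-mm paper discs were loaded with 100 μg/mL. Inhibition zone diameter was measured against ampicillin as standard, with DMSO as negative control. Assayed twice.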

[2] = test system: HEK293: human embryonic kidney cells; experiment: Cytotoxicity MTT assay, HEK293 normal cells; type: cell-based; details: for IC50 HEK293: MTT, normal cell line, means ± SD, n = 3
How it was run: (§1)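 Cells were kept in DMEM with 0.2 % sodium bicarbonate and 10 % FBS at 37 °C, 5 % CO2, humidified. Only batches above 98 % trypan-blue viability were used. 10,000 cells/well adhered 24 h before treatment. MTT (5 mg/ml PBS stock, 10 μl per 100 μl) was added for 4 h, formazan dissolved in DMSO and read at 550 nm. Background-corrected survival = ODt/ODc ×100 versus untreated controls; IC50 taken from dose–response curves; cisplatin reference.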

[3] = biological target: Human serum albumin (HSA) (Homo sapiens, UniProt P02768); experiment: HSA binding, fluorescence quenching titration; details: slope of Fo/F vs [metal complex]
Human serum albumin (HSA), sequence (P02768 25-609): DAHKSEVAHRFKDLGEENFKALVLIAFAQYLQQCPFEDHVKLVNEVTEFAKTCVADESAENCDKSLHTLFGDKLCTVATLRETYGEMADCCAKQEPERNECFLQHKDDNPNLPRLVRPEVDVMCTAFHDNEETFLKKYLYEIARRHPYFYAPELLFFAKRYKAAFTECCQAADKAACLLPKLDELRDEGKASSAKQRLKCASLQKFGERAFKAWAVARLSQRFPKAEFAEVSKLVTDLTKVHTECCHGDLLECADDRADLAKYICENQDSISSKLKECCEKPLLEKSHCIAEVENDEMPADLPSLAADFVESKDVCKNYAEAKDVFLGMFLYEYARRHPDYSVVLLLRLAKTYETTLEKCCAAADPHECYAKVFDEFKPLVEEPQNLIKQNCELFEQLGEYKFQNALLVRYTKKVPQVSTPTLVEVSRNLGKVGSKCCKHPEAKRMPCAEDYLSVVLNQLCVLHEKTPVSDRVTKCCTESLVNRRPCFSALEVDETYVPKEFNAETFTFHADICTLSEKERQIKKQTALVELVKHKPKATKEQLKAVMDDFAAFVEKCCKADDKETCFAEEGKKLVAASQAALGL
How it was run: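 HSA concentration fixed spectrophotometrically at 278 nm using ε 35,219 M−1cm−1 (1 cm quartz). Increasing amounts of metal complex were titrated into constant HSA. Tryptophan fluorescence was excited at 280 nm and emission recorded over 300–400 nm. KSV was taken as the slope of the Stern–Volmer plot Fo/F versus [complex].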

[4] = test system: HELA: cancerous cervical tumor cells; experiment: Cytotoxicity MTT assay, HELA; type: cell-based, human; details: for IC50 HELA: means ± SD, n = 3; for IC50: read-out: IC50 HELA; for cytotoxic activity class, HELA: class by IC50 (µg/mL)
How it was run: as §1

[5] = test system: Escherichia coli (ATCC: 25922); experiment: Antibacterial minimal inhibitory concentration; type: cell-based; details: 24 h; for Minimum Inhibition concentration (MIC): E. coli
How it was run: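 Test compounds were stocked at 20 mg/mL in DMSO. Ampicillin was run as standard drug and DMSO as negative control. MIC reported in μM.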

[6] = Formation stability constant of the complexes; type: physicochemical; details: metal:ligand 1:2
[7] = test system: MCF-7: a human breast cancer cell line; experiment: Cytotoxicity MTT assay, MCF-7; type: cell-based; details: for IC50 MCF-7: means ± SD, n = 3; for IC50: read-out: IC50 MCF-7
How it was run: as §1

Escherichia coli = details: cited from earlier work

| Compound | Inhibition zones (mm) [1] | Activity index (%) [1] | IC50 HEK293 [2] | fluorescence constant (Kvs; Stern-Volmer quenching constant KSV) with HSA [3] | IC50 HELA ([4]; MTT) | IC50 ([4]; MTT) | Minimum Inhibition concentration (MIC) [5] | formation stability constant for the complexes [6] | IC50 MCF-7 ([7]; MTT) | IC50 ([7]; MTT) | concentration showing complete inhibition of Escherichia coli (Escherichia coli) | reported growth-inhibiting concentration toward Escherichia coli (Escherichia coli; practical value for more than 24 h) | cytotoxic activity class, HELA [4] | cytotoxic activity class, MCF-7 ([7]; class by IC50 (µg/mL)) | zone of inhibition at 100 µg/mL [1] | IC50 ([2]; Homo sapiens, HEK293, read-out: IC50 HEK293) | IC50 ([4]; Homo sapiens, HeLa) | MIC ([5]; Escherichia coli, read-out: Minimum Inhibition concentration (MIC)) | IC50 ([7]; Homo sapiens, MCF7a) |
| --- | --- | --- | --- | --- | --- | --- | --- | --- | --- | --- | --- | --- | --- | --- | --- | --- | --- | --- | --- |
| [Ag(NTZ)2]NO3 [NTZ-Ag(I)] | 28 mm | 85% | 660 ± 3 µg/mL | 3e+06 M⁻¹ | 45 ± 2 µg/mL | 58.7 µM | 5.5 µM | 4.22 × 10^5 | 39 ± 4 µg/mL | 50.8 µM |  |  |  |  |  |  |  |  |  |
| O=[N+]([O-])[O-].[Ag+] [AgNO3] |  |  |  |  |  |  |  |  |  |  | > 8.5 µM | 6.5 µM |  |  |  |  |  |  |  |
| [Au(NTZ)2]Cl3 [NTZ-Au(III)] | 12 mm | 37% | 675 ± 5 µg/mL | 7e+06 M⁻¹ | 8.9 ± 4 µg/mL | 9.7 µM | 27.5 µM | 17.92 × 10^5 | 25 ± 5 µg/mL | 27.3 µM |  |  | very strong (1–10 (very strong)) | Moderate |  |  |  |  |  |
| [Ru(NTZ)2Cl2]Cl [NTZ-Ru(III)] | 20 mm | 61% | 265 ± 5 µg/mL | 4e+06 M⁻¹ | 6.5 ± 3 µg/mL | 7.9 µM | 7.5 µM | 34.37 × 10^5 | 10.5 ± 2 µg/mL | 12.8 µM |  |  | very strong (1–10 (very strong)) |  |  |  |  |  |  |
| CC1(C)S[C@@H]2[C@H](NC(=O)[C@H](N)c3ccccc3)C(=O)N2[C@H]1C(=O)O [Ampicillin, reference compound] |  | 100% |  |  |  |  |  |  |  |  |  |  |  |  | 33 mm |  |  |  |  |
| CC(=O)Oc1ccccc1C(=O)Nc1ncc([N+](=O)[O-])s1 [Free NTZ, 2-(acetyloxy)-N-(5-nitro-2-thiazolyl) benzamide, reference compound] |  | 24% |  |  |  |  |  |  |  |  |  |  |  |  | 8 mm | 1050 ± 10 µg/mL (≈ 3.42 mM) | 78 µg/mL and 254 µM | 105 µM (≈ 32.3 µg/mL) | 62 µg/mL and 202 µM |
